Test results published in ChEMBL document CHEMBL5653613 (Mol Cancer Ther, 2013).
The source made the active and inactive calls. The rule behind the calls is not given here.

Tests used:
[1] = Effect on cisplatin resistance in human T47D cells with compound-induced polyploidy assessed as change in cisplatin-induced cytotoxicity by measuring increase in cisplatin IC50 at 5 umol/L preincubated for 72 hrs followed by compound washout and subsequent cisplatin treatment for 72 hrs by MTS assay; format: functional, cell-based
T47D [2] = assay: Induction of polyploidy in human T47D cells assessed as cells with 8N chromosome contents at 5 uM incubated for 72 hrs by PI staining based flow cytometry (reference value: 0); format: functional
ZR-75-1 [3] = assay: Induction of polyploidy in human ZR-75-1 cells with RON-/- at 5 umol/L incubated for 72 hrs followed by media replacement without compound measured upto 10 days by microscopic analysis; format: functional, cell-based; conditions: dose 5.0 µmol/L
MCF7 [4] = assay: Induction of polyploidy in human MCF7 cells assessed as cells with 4N chromosome contents at 5 uM incubated for 48 hrs by PI staining based flow cytometry (reference value: 36); format: functional
ZR-75-1 [5] = assay: Induction of apoptosis in human ZR-75-1 cells assessed as late cells at 5 umol/L incubated for 3 days by Annexin V/PI staining based flow cytometry (reference value: 3.8 %); format: functional; conditions: dose 5 µmol/L; time 3 day; at 5 µM
[6] = Effect on paclitaxel resistance in human ZR-75-1 cells with compound-induced polyploidy assessed as change in paclitaxel-induced cytotoxicity by measuring increase in paclitaxel IC50 at 5 umol/L preincubated for 72 hrs followed by compound washout and subsequent paclitaxel treatment for 72 hrs by MTS assay; format: functional, cell-based
T47D [7] = assay: Induction of polyploidy in human T47D cells assessed as cells with 8N chromosome contents at 5 uM incubated for 24 hrs by PI staining based flow cytometry (reference value: 0); format: functional
ZR-75-1 [8] = assay: Induction of polyploidy in human ZR-75-1 cells with RON-/- by microscopic analysis; format: functional, cell-based
Summary of the method: (§1)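 Cells (2 106 per 60-mm dish) transiently transfected for 48 hours with 1 nmol/L scrambled or RON-specific siRNA, with knockdown confirmed by anti-RON Western blot. […] Polyploidy monitored and photographed by microscopy, with untransfected and scrambled-siRNA cells as comparators.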

T47D [9] = assay: Induction of polyploidy in human T47D cell at 5 umol/L by microscopic analysis; format: functional, cell-based; conditions: dose 5.0 µmol/L, time 72.0 hrs, TDE = time-dependent effect
T47D [10] = assay: Induction of apoptosis in human T47D cells assessed as late cells at 5 umol/L incubated for 3 days by Annexin V/PI staining based flow cytometry (reference value: 2.9 %); format: functional; conditions: dose 5 µmol/L; time 3 day; at 5 µM
T47D [11] = assay: Disruption of microtubule dynamics in human T47D cells assessed as lack of chromosomal segregation at 5 umol/L incubated for 24 hrs by immunofluorescence staining based analysis; format: functional, cell-based; conditions: dose 5.0 µmol/L
Summary of the method: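 T-47D cells (1 × 10^6/dish) in RPMI-1640 with 5% FBS were treated with or without 5 µmol/L for 24, 48 and 72 h. Cells were fixed in cold acetone and stained with mouse anti-α-tubulin or anti-γ-tubulin, then an FITC anti-mouse IgG secondary, plus DAPI. Fluorescence microscopy, 200× magnification.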

MCF7 [12] = assay: Induction of polyploidy in human MCF7 cells assessed as cells with 8N chromosome contents at 5 uM incubated for 24 hrs by PI staining based flow cytometry (reference value: 0); format: functional
[13] = Effect on methotrexate resistance in human ZR-75-1 cells with compound-induced polyploidy assessed as change in methotrexate-induced cytotoxicity by measuring increase in methotrexate IC50 at 5 umol/L preincubated for 72 hrs followed by compound washout and subsequent methotrexate treatment for 72 hrs by MTS assay; format: functional, cell-based
Summary of the method: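 Cells were first given the inducing compound for 72 h in 100-mm dishes. Polyploid cells were collected, washed and replated at 5,000 cells/well, with untreated cells at the same density as control. Methotrexate was added over a concentration range for 72 h, in triplicate. Viability was read by MTS assay and the IC50 calculated; 1 of 3 experiments shown.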

ZR-75-1 [14] = assay: Induction of cell death of human ZR-75-1 cells with RON-/- at 5 umol/L incubated for 72 hrs followed by media replacement without compound measured upto 10 days by microscopic analysis; format: functional, cell-based; conditions: dose 5.0 µmol/L
T47D [15] = assay: Induction of polyploidy in human T47D cells at 10 umol/L incubated for 72 hrs by microscopic analysis relative to control; format: functional; conditions: dose 10 µmol/L, at 10 µM
Summary of the method: (§2)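 Cells stained with Hema-3 and photographed under a light microscope with CCD camera. Polyploid cells scored as percent of the population.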

T47D [16] = assay: Induction of polyploidy in human T47D cells with RON-/- at 5 umol/L incubated for 72 hrs by microscopic analysis; format: functional, cell-based; conditions: dose 5.0 µmol/L; summary of the method: as §1
T47D [17] = assay: Induction of polyploidy in human T47D cells assessed as cells with 4N chromosome contents at 5 uM incubated for 48 hrs by PI staining based flow cytometry (reference value: 35); format: functional
[18] = Effect on doxorubicin resistance in human T47D cells with compound-induced polyploidy assessed as change in doxorubicin-induced cytotoxicity by measuring increase in doxorubicin IC50 at 5 umol/L preincubated for 72 hrs followed by compound washout and subsequent doxorubicin treatment for 72 hrs by MTS assay; format: functional, cell-based
[19] = Cmax in athymic mouse xenografted with human GTL-16 cells upto 50 mg/kg, po qd for 14 days consecutively; format: ADME, organism-based; conditions: in vivo, time 14 day
ZR-75-1 [20] = assay: Downregulation of histone H3 expression in human ZR-75-1 cells at 5 umol/L incubated upto 72 hrs by Western blot analysis; format: functional, cell-based; conditions: dose 5.0 µmol/L
Summary of the method: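 Cells were treated with 5 µmol/L for 0, 24, 48 and 72 h. Lysates were immunoblotted for AURK-B, phospho-Ser10 histone H3 and total histone H3, with β-actin reprobe as the loading control. Detection by enhanced chemiluminescence.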

[21] = Effect on bleomycin resistance in human ZR-75-1 cells with compound-induced polyploidy assessed as change in bleomycin-induced cytotoxicity by measuring increase in bleomycin IC50 at 5 umol/L preincubated for 72 hrs followed by compound washout and subsequent bleomycin treatment for 72 hrs by MTS assay; format: functional, cell-based
T47D [22] = assay: Induction of polyploidy in human T47D cells at 5 uM incubated for 72 hrs by microscopic analysis; format: functional, cell-based; summary of the method: as §2
T-47D (Homo sapiens) = assay: Disruption of microtubule dynamics in human T-47D cells at 5 umol/L incubated upto 72 hrs by immunofluorescence staining based analysis; conditions: dose 5.0 µmol/L
[23] = Effect on methotrexate resistance in human T47D cells with compound-induced polyploidy assessed as change in methotrexate-induced cytotoxicity by measuring increase in methotrexate IC50 at 5 umol/L preincubated for 72 hrs followed by compound washout and subsequent methotrexate treatment for 72 hrs by MTS assay; format: functional, cell-based
[24] = Effect on bleomycin resistance in human T47D cells with compound-induced polyploidy assessed as change in bleomycin-induced cytotoxicity by measuring increase in bleomycin IC50 at 5 umol/L preincubated for 72 hrs followed by compound washout and subsequent bleomycin treatment for 72 hrs by MTS assay; format: functional, cell-based
T47D [25] = assay: Induction of polyploidy in human T47D cells at 5 umol/L incubated for 72 hrs by microscopic analysis relative to control; format: functional; conditions: dose 5 µmol/L, at 5 µM; summary of the method: as §2
T47D [26] = assay: Induction of polyploidy in human T47D cells assessed as cells with 4N chromosome contents at 5 uM incubated for 72 hrs by PI staining based flow cytometry (reference value: 35); format: functional
ZR-75-1 [27] = assay: Induction of polyploidy in human ZR-75-1 cells assessed as cells with 2N chromosome contents at 5 uM incubated for 48 hrs by PI staining based flow cytometry (reference value: 48); format: functional

## CCOc1ccn(-c2ccc(F)cc2)c(=O)c1C(=O)Nc1ccc(Oc2ccnc(N)c2Cl)c(F)c1 [BMS-777607]
[1]
  IC50: 9.1 nM
T47D [2]
  Activity: 21
ZR-75-1 [3]
  Activity: Active
MCF7 [4]
  Activity: 38
ZR-75-1 [5]
  Activity: 7.4%
[6]
  IC50: 20.8 nM
T47D [7]
  Activity: 26
ZR-75-1 [8]
  Activity: Active
T47D [9]
  Activity: Tde
T47D [10]
  Activity: 8.1%
T47D [11]
  Activity: Active
MCF7 [12]
  Activity: 14
[13]
  IC50: 430 nM
ZR-75-1 [14]
  Activity: inactive
T47D [15]
  Activity: 86%
T47D [16]
  Activity: Active
T47D [17]
  Activity: 22
[18]
  IC50: 1420 nM
[19]
  Cmax: 43.7 µM
ZR-75-1 [20]
  Activity: inactive
[21]
  IC50: 2260 nM
T47D [22]
  Activity: Active
T-47D (Homo sapiens)
  Activity: Active
[23]
  IC50: 585 nM
[24]
  IC50: 2720 nM
T47D [25]
  Activity: 78%
T47D [26]
  Activity: 20
ZR-75-1 [27]
  Activity: 4.5
